Experimental data collected from several papers.
Protocols differ between the studies behind these lines.
Read-out: cell growth or viability

With `CC(C)(C)c1cnc(CSc2cnc(NC(=O)C3CCN(CC(=O)NCCOCCOCCOCCNc4cccc5c4C(=O)N(C4CCC(=O)NC4=O)C5=O)CC3)s2)o1` (centres unmarked) the IC50 was 21.6 nM (TC-71; MTT; 72 h).
`CONC(=O)c1cccc2c1cc(C)n2-c1nc2c(c(NCc3ccccc3)n1)CCCN2` has an IC50 of 500 nM (RPMI-8226; ATP luminescence; 72 h).
`CC(C)(C)c1cnc(CSc2cnc(NC(=O)C3CCNCC3)s2)o1` gave an IC50 of 48.9 nM (TC-71; MTT; 72 h).
`COc1ccc(CNc2ccc(C(=O)O)cc2)cc1` has an IC50 of > 100000 nM (NCI-H69; resazurin; 72 h).
With `Cc1cc2c(C(N)=O)cccc2n1-c1nc2c(c(NCc3cccc(O)c3)n1)CCCN2` the IC50 was 300 nM (RPMI-8226; ATP luminescence; 72 h).
With `CC(C)(C)NS(=O)(=O)c1cccc(C(=O)N2CC3(CCC4(CC4)CC3)c3cc(NS(C)(=O)=O)ccc32)c1` the IC50 was 11 nM (OVCAR-3; 7 days).
With `COc1cccc(CNc2ccc(C(=O)O)cc2)c1O` the IC50 was > 100000 nM (NCI-H69; resazurin; 72 h).
For `CC(C)(C)c1cnc(CSc2cnc(NC(=O)C3CCN(C(=O)CCCCCCCCCCN4Cc5cc6c(cc5C4)C(=O)N(C4CCC(=O)NC4=O)C6=O)CC3)s2)o1` (centres unmarked), the IC50 was 71.8 nM (TC-71; MTT; 72 h).
The IC50 of `O=C(O)c1ccc(NCc2ccccc2)cc1` is reported as > 100000 nM (NCI-H69; resazurin; 72 h).
`CC(C)(C)c1cnc(CSc2cnc(NC(=O)C3CCN(C(=O)CCCCCCCN4Cc5cc6c(cc5C4)C(=O)N(C4CCC(=O)NC4=O)C6=O)CC3)s2)o1` (centres unmarked) gave an IC50 of 8.52 nM (TC-71; MTT; 72 h).
For `O=C1CCCC2=C1C(c1c(C(=O)O)[nH]c3ccccc13)c1c(ccc3ccccc13)O2` (centres unmarked), the IC50 was 24.1 µg/mL (3T3-L1; MTT; 72 h).
`O=C(O)c1ccc(NCc2cccc(C(F)(F)F)c2)cc1` has an IC50 of > 100000 nM (NCI-H69; resazurin; 72 h).
`Cc1cc2c(C(N)=O)cccc2n1-c1nc(NCc2ccccc2)c2c(n1)NC(C)CC2` (centres unmarked) gave an IC50 of 1300 nM (RPMI-8226; ATP luminescence; 72 h).
For `CC(C)(C)c1cnc(CSc2cnc(NC(=O)C3CCN(C(=O)CCCCCCN4Cc5cc6c(cc5C4)C(=O)N(C4CCC(=O)NC4=O)C6=O)CC3)s2)o1` (centres unmarked), the IC50 was 9.58 nM (TC-71; MTT; 72 h).
`Cc1cc2c(C(N)=O)cccc2n1-c1nc2c(c(NCc3ccccc3O)n1)CCCN2` gave an IC50 of 9800 nM (RPMI-8226; ATP luminescence; 72 h).
With `COc1cc(CNc2ccc(C(=O)O)cc2)ccc1O` the IC50 was > 100000 nM (NCI-H69; resazurin; 72 h).
With `Cc1cc2c(C(=O)O)cccc2n1-c1nc2c(c(NCc3ccccc3)n1)CCCN2` the IC50 was 800 nM (RPMI-8226; ATP luminescence; 72 h).
With `CN1C(=O)CCC(N2C(=O)c3cc4c(cc3C2=O)CN(CCCCCCCC(=O)N2CCC(C(=O)Nc3ncc(SCc5ncc(C(C)(C)C)o5)s3)CC2)C4)C1=O` (centres unmarked) the IC50 was > 1000 nM (TC-71; MTT; 72 h).
With `Cc1cc2c(C(N)=O)cncc2n1-c1nc2c(c(NCc3ccccc3)n1)CCCN2` the IC50 was 2900 nM (RPMI-8226; ATP luminescence; 72 h).
For `COc1cccc(CNc2ccc(C(=O)O)cc2)c1OC`, the IC50 was > 100000 nM (NCI-H69; resazurin; 72 h).
